Publication PMC2647014 (Journal of the American Chemical Society, 2008)
Blank lines part the entries; values can stand above or below the molecule they belong to.

What was measured:
[1] = Stability to hydrolysis of the imide ring in PBS buffer; format: physicochemical
Procedure, shortened: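 Fluorophore-bearing model peptides are incubated in PBS at pH 6, 7 and 8 and 28 °C, with fluorescence monitored in a 96-well plate over 24 hrs. For the 4-DMAP peptide, percent conversion is the percent loss of fluorescence from time zero.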

[2] = Photophysical properties of the fluorescent KR peptides; format: physicochemical; conditions: visible spectrum
[3] = Stability toward 4-methylpiperidine / piperidine; format: physicochemical; conditions: during preparation of fluorescent peptides by SPPS
Procedure, shortened: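 Resin-bound model peptides are treated with 4-methylpiperidine under conditions simulating a standard Fmoc-deprotection cycle. Treated and untreated samples are cleaved from the resin under acidic conditions. Crude mixtures are analysed by HPLC and ESI mass spectrometry for hydrolysis byproducts.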

[4] = cited from earlier work

fluorescence emission after 24 hrs (in words) ([1]; PBS buffer, 28 °C, 24 hrs, Figure 2b, harshest conditions anticipated): no significant change in fluorescence
Structure (SMILES): CN(C)c1ccc2c3c(cccc13)C(=O)NC2=O [4-DMN, 4-N,N-dimethylamino-1,8-naphthalimide]

wavelength of excitation of the fluorophore / amino acid [2]: 400-450 nm
Structure (SMILES): CN(C)c1ccc2c3c(cccc13)C(=O)N(C[C@H](N)C(=O)O)C2=O [4-DMNA, 4-N,N-dimethylamino-1,8-naphthalimidoalanine]
relative stability of fluorescent side-chain (in words) ([1]; compared with 4-DAPA and 6-DMNA): significantly more stable than those of 4-DAPA and 6-DMNA

susceptibility to piperidine (in words) [3]: shows no susceptibility to piperidine
Structure (SMILES): CN(C)c1ccc2c3c(cccc13)C(=O)N(C[C@H](NC(=O)OCC1c3ccccc3-c3ccccc31)C(=O)O)C2=O [compound 4, N-α-Fmoc-(4-N,N-Dimethylamino-1,8-naphthalimido)-alanine]

Structure (SMILES): CN(C)c1ccc2cc(C(=O)CBr)ccc2c1 [BADAN, 6-bromoacetyl-2-dimethylaminonaphthalene]
fluorescence quantum yield in water (Φwater) [4]: 0.18

emission maximum of fluorescent species from hydrolysis ([1]; hydrolysis product, high pH): 470-480 nm
Structure (SMILES): CN(C)c1ccc2cc3c(cc2c1)C(=O)NC3=O [6-DMN, 6-N,N-dimethylamino-2,3-naphthalimide, reference compound]

hydrolysis product fluorescence (in words) ([1]; hydrolysis of the imide ring, high pH): non-fluorescent byproduct
Structure (SMILES): CN(C)c1ccc2c(c1)C(=O)NC2=O [4-DMAP, 4-N,N-dimethylaminophthalimide, reference compound]
